The values below come from publication PMC3352694 (International Journal of Nanomedicine, 2012).

Data set [1] relates to Caco-2 cell monolayers. Put plainly: Uptake of Lac-NCTD and its nanoparticles into Caco-2 cell monolayers. Type of data set: in vitro ADME, human. The essentials:
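Monolayers grown 15 days from 1 × 10⁵ cells/cm² in plates, washed, preincubated 15 min at 37°C in HBSS pH 7.4, then exposed to drug or nanoparticle solution. After uptake (15 min, chosen within the linear range), cells were washed thrice with cold HBSS, scraped, homogenized and ultracentrifuged. Supernatant was assayed by reversed-phase HPLC, normalized to Bradford protein and given as mg/g protein, three determinations.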

For data set [2], the system named is Caco-2 cell monolayers. Kind of data set: Bidirectional transepithelial transport across Caco-2 cell monolayers. Type of data set: in vitro ADME, human. The essentials: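 Caco-2 cells (passage 30–50) seeded at 1 × 10⁵ cells/cm² on 1.1 cm² polycarbonate inserts (1 μm pores), used day 21 when TEER reached 700 Ω·cm² and phenol red permeability <0.5%/h. HBSS pH 7.4 preincubation 15 min, 37°C; drug or nanoparticles dosed apically or basolaterally; receiver sampled at 5–60 min with replacement; reversed-phase HPLC. Papp = dQ/dt/(A·C0); PDR from BL→AP and AP→BL; n = 3.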
(In general: Caco-2 cells form a polarised layer with tight junctions and transporters.)

For data set [3] the following is noted: cited from earlier work.

With Lactosyl-norcantharidin [Lac-NCTD], the “Effect of concentration on uptake” value with Caco-2 cell monolayers [1] (100 μg/mL to 400 μg/mL) is “Concentration dependence or saturation was observed”. In addition, the Uptake amount in the data set on Caco-2 cell monolayers [1] (250 μg/mL, 4°C) came out at 1.35 ± 0.13 mg/g protein. For the same substance, in the data set with Caco-2 cell monolayers [1] (250 μg/mL, 37°C), the “Time course of uptake” value is “linear in relation to time, from 0 minutes to 30 minutes”. The Uptake amount in the data set on Caco-2 cell monolayers [1] (250 μg/mL, pH 6.0) came out at 0.82 ± 0.23 mg/g protein. Moreover, the “Effect of P-gp inhibitor CyA on uptake” value in the data set on Caco-2 cell monolayers [1] (CyA 20 μmol/L) is listed as “facilitate the uptake procedure”. In addition, the “Effect of MRP2 inhibitor MK-571 on uptake” value in the data set on Caco-2 cell monolayers [1] (MK-571 50 μmol/L) is reported as “facilitate the uptake procedure”. Also, in the data set with Caco-2 cell monolayers [2] (250 μg/mL, CyA 20 μmol/L), the “Change of Papp apical to basolateral with CyA” value is listed as “increased” and the “Change of Papp basolateral to apical with CyA” value is on record as “decreased”. Also, in the data set with Caco-2 cell monolayers [2] (250 μg/mL, MK-571 50 μmol/L), the “Change of Papp apical to basolateral with MK-571” value was “significantly increased” and the “Change of Papp basolateral to apical with MK-571” value is given as “lightly decreased”. Besides, in the data set with Caco-2 cell monolayers [2] (250 μg/mL, SDCh 100 mmol/L, versus control), the “Change of Papp with bypass transport enhancer SDCh” value is “significantly increased”. For the same substance, the “Change of Papp with endocytosis inhibitor oxophenylarsine” value with Caco-2 cell monolayers [2] (250 μg/mL, oxophenylarsine 25 mmol/L, versus control) is reported as “no statistical difference”. Besides, in the data set with Caco-2 cell monolayers [2] (CyA 20 μmol/L added to the apical side), the “Increase of Papp apical to basolateral with CyA” value is 1.41 times. Besides, the “Increase of Papp apical to basolateral with MK-571” value in the data set on Caco-2 cell monolayers [2] (MK-571 50 μmol/L added to the apical side) worked out at 2.29 times. Also, in data set [3], the “Therapy efficiency compared with NCTD” value is listed as “significantly higher therapy efficiency” and the “Toxicity compared with NCTD” value is “lower toxicity”.
